Variants at the floor of the assay were thinned out. A value given as a limit tells only on which side of the number the result lay.

B1: tRNA (parent)
chain: GUUCCGUUGGCGUAAUGGUAACGCGUCUCCCUCCUAAGGAGAAGACUGCGGGUUCGAGUCCCGUACGGAACG

Variants of B1 are the subject of the data set. The data set is described as follows: yeast fitness relative to wild type (ratio to wild type); higher = fitter; tRNA-Arg(CCU), competitive growth, 37 C, YPD. In short, it runs like this:
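The tRNA-Arg(CCU) gene variants were made by chemical synthesis with a 3% per-site mutation rate at 69 sites and inserted at the native genomic locus of Saccharomyces cerevisiae. After pooling, the strains were competed in YPD at 37°C for 24 hours in six parallel replicates. Gene amplicons from the start population and each end population were read by 100-nucleotide paired-end sequencing, and Darwinian fitness relative to wild type was taken from genotype frequency changes. Genotypes needed ≥ 100 starting reads, and estimates < 0.5 were set to 0.5.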
For the variant A20C C22U U26C C46G C49U A69C, the yeast fitness was no more than 0.5.

Regarding A20C G44C, the yeast fitness came to 0.688.

Consider A20C C29U C34A C46A G50A A57U C66U, for which the yeast fitness was no more than 0.5.

On to A20C C33G U59C, for which the yeast fitness was found to be 0.685.

A20C G25C C31U A43G G51A G67A: the yeast fitness amounted to 0.583.

With A20C C24U U47A G67C, the yeast fitness was no more than 0.5.

On to A20C G25A G44C G68A, for which the yeast fitness was 0.523.

For the variant A20C C27G C49A, the yeast fitness was no more than 0.5.

For A20C C30A C33U C34G G38C C62A, the yeast fitness was no more than 0.5.

For the variant A20C G39A U54A, the yeast fitness is 0.599.

On to A20C G25C U35A A45U, for which the yeast fitness was no more than 0.5.

With A20C C29U C34A C46A G50A A57U G58A C66U, the yeast fitness was no more than 0.5.

Take A20C C29U C31G U32A C33A U53C: the yeast fitness is no more than 0.5.

With A20C G23A C30A A40U, the yeast fitness was no more than 0.5.

For A20C C33A A40C, the yeast fitness came out at 0.7.

On to A20C C61A, for which the yeast fitness was 0.779.

Turning to A20C C61G, the yeast fitness is 0.747.

As for A20C C29U U32A A70U, the yeast fitness is no more than 0.5.

Regarding A20C C22G C34G G44A A65U, the yeast fitness stood at 0.569.

In the case of A20C C49U A70G, the yeast fitness worked out at 0.748.

Regarding A20C C46U, the yeast fitness turned out to be 1.13.

Turning to A20C C31G U47C G58C, the yeast fitness is no more than 0.5.

As for A20C G38A G51C U64G, the yeast fitness was no more than 0.5.

As to A20C G25C C29U, the yeast fitness is no more than 0.5.

On to A20C C24G C29G A65G, for which the yeast fitness was no more than 0.5.

In the case of A20C C27U C34G, the yeast fitness was 0.581.

Regarding A20C G25A G44A, the yeast fitness worked out at 0.85.

In the case of A20C C31G C61G A65G, the yeast fitness is no more than 0.5.

With A20C G48C C66U, the yeast fitness was found to be 0.73.

A20C C22U C34U U35G: the yeast fitness was no more than 0.5.

Take A20C C29G A57U: the yeast fitness is no more than 0.5.

A20C C24A C29G C34G G56A A65G A69C: the yeast fitness is 0.856.

As to A20C C24U A42U U59C A69U, the yeast fitness came out at 0.535.

For the variant A20C C29G U35C, the yeast fitness is no more than 0.5.

For A20C C24G A69U, the yeast fitness was no more than 0.5.

On to A20C C29U U54C, for which the yeast fitness is no more than 0.5.

Turning to A20C C61U A69C A70C, the yeast fitness was no more than 0.5.

Regarding A20C C22U C29G G41C C49G U53A, the yeast fitness was no more than 0.5.

Consider A20C C30G C55A G67A, for which the yeast fitness is no more than 0.5.

Consider A20C C27U, for which the yeast fitness came out at 1.02.

Regarding A20C C22U C33U C66A, the yeast fitness was no more than 0.5.

For A20C G23U C60A, the yeast fitness amounted to 0.676.

Consider A20C C34G G68C, for which the yeast fitness was no more than 0.5.

For the variant A20C G48C A57G, the yeast fitness was determined as 0.545.

As for A20C C30U C31U A45C A57U C66G, the yeast fitness is no more than 0.5.

On to A20C C29G C31U A57U, for which the yeast fitness is no more than 0.5.

Take A20C C22U A65G: the yeast fitness amounted to 0.596.

A20C C31U A42U: the yeast fitness amounted to 0.643.

In the case of A20C C46U G50A G67C A70U, the yeast fitness was no more than 0.5.

Take A20C C29G A57U A70C: the yeast fitness is no more than 0.5.

Turning to A20C C24G G56A C62A, the yeast fitness was no more than 0.5.

As to A20C C33U, the yeast fitness was found to be 0.816.

For the variant A20C G23C C34A G67A, the yeast fitness is no more than 0.5.

For the variant A20C G25C G38C G56C G63C U64C, the yeast fitness came out at 0.524.

With A20C C31U A40G G52C G67C, the yeast fitness is no more than 0.5.

For the variant A20C C46A C61U C66U, the yeast fitness is no more than 0.5.

Regarding A20C C49A U54A G58A C60A, the yeast fitness was found to be 0.593.

A20C C34U U47G C60U C62G: the yeast fitness is no more than 0.5.

Take A20C C24A C29U G63C: the yeast fitness was no more than 0.5.

In the case of A20C C29A G51C, the yeast fitness is no more than 0.5.

As to A20C C24U A42C C55G, the yeast fitness was no more than 0.5.

Turning to A20C C34U A40G A57C G67C, the yeast fitness is no more than 0.5.

On to A20C C30G U35C C60A, for which the yeast fitness was no more than 0.5.

In the case of A20C G23A A43G C55G C60A, the yeast fitness is no more than 0.5.

As for A20C C34A G50C C61U, the yeast fitness was no more than 0.5.

Regarding A20C C24U C34G, the yeast fitness was found to be 0.506.

As to A20C C33U G41A, the yeast fitness was no more than 0.5.

With A20C C24U A42U U59C C62U, the yeast fitness was no more than 0.5.

Regarding A20C C34A, the yeast fitness was 0.674.

A20C G25A C31G C33U C34U G41C A57G: the yeast fitness is no more than 0.5.

Consider A20C C29G, for which the yeast fitness turned out to be 0.609.

As for A20C C31U A40G G52C C62A A65G, the yeast fitness is no more than 0.5.

With A20C G39C C61U, the yeast fitness is no more than 0.5.

Regarding A20C G38A C55A C66U, the yeast fitness was no more than 0.5.

Consider A20C C60G, for which the yeast fitness is 0.591.

With A20C C60U, the yeast fitness came to 0.742.

With A20C G25A U28C G44A, the yeast fitness was 0.553.

As to A20C C27U C62U, the yeast fitness stood at 0.731.

A20C C30A A37G U59A: the yeast fitness was no more than 0.5.

For the variant A20C G41C A42C G56A U64C A70U, the yeast fitness is no more than 0.5.

As for A20C C30A C33U C34U C49A, the yeast fitness was found to be 0.733.

With A20C C34U G52A C62U, the yeast fitness was no more than 0.5.

As for A20C C31A C60U, the yeast fitness is no more than 0.5.

The values are drawn from the RNAGym collection of RNA variant scans (doi:10.1126/science.aae0568).
